Assay outcomes: PubChem BioAssay, several laboratories
In the library only some 3.4% were active in any assay of this set; here they are far more common.
CHT allo act: allosterically activates the human high affinity choline transporter; CHT-expressing cells, membrane potential dye, choline EC20; active compounds read high; LV-AA mutant CHT in HEK293 cells; 310,000 tested, 0.49% active; B-score at 10 µM;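 active means initial fluorescence not abnormally high and integrated response B-score, plate-corrected, over 3 SD above library mean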
Target sequence (Q9GZV3 whole entry, looked up): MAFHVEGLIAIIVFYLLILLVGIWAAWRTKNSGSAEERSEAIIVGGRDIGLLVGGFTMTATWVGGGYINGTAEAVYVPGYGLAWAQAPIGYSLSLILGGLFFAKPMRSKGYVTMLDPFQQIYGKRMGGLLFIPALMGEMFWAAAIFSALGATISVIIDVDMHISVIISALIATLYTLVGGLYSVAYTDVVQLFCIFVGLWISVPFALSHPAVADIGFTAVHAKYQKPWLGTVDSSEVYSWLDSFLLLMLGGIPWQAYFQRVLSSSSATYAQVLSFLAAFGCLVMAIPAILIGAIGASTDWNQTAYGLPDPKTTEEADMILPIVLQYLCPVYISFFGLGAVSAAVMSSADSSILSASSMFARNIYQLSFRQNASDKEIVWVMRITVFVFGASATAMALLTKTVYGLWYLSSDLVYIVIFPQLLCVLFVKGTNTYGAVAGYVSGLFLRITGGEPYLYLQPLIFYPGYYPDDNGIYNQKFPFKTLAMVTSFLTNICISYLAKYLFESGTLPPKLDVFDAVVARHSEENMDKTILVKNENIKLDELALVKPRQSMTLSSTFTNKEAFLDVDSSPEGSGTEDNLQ
ANO1 block: inhibitors of mouse TMEM16A calcium-activated chloride channel; normalized B-score (activity score, 25-100; higher = stronger inhibition) at 10 µM; HEK293 TMEM16A/YFP iodide influx fluorescence, ionomycin; Q8BHY3; 310,000 tested, 1.2% active; AID 588511;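 active means ratio plate-corrected score three or more library SD toward inhibition, starting fluorescence score within five deviations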;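 further: score derived from kinetic fluorescence span divided by baseline fluorescence per well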
TMEM16A act: activators or potentiators of mouse TMEM16A chloride channel; Q8BHY3; HEK293 TMEM16A/YFP-H148Q/I152L, iodide quench fluorescence; active compounds read low; B-score at 10 µM; 340,000 tested, 0.3% active; AID 623877;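 active means fluorescence-ratio B-score plate-corrected deviation score at least 3 library SD below zero, with starting fluorescence score within 5 deviations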;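 further: channel opened by trigger with iodide after compound preincubation; score built on the fluorescence ratio of max minus min over baseline; more negative score means more quench and so TMEM16A activation or potentiation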
CHT inh: inhibitors of human choline transporter CHT; 310,000 tested, 0.86% active; B-score at 10 µM; Q9GZV3; CHT-expressing cells, membrane potential dye, choline response; active compounds read low;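 active means B-score over 3 SD under the library average, and starting fluorescence ratio not unusually high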;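 further: choline stimulus applied at its EC90 after an EC20 pre-addition; B-score computed on integrated fluorescence ratio after choline addition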
IMP-1 inhibitor: blocks Pseudomonas aeruginosa IMP-1 metallo-beta-lactamase; purified IMP-1, nitrocefin hydrolysis, epi-absorbance fluorescence; inhibition, % at 5.6 µM; 290,000 tested, 0.45% active; AID 1556;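 active means inhibition above the mean plus 3 SD of all compounds in the same screening run, cut at about 4.5% in these data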;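 further: 0% = IMP-1 with DMSO and 100% = DMSO wells lacking enzyme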
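assay system = purified recombinant IMP-1 metallo-beta-lactamase enzyme | schedule = 15 min preincubation plus 25 min reaction at 25 °C | signal = Epi-absorbance fluorescence, 480 nm excitation, 530 nm emission | read-out basis = percent inhibition from optical density relative to buffer-blank wells | controls = IMP-1 with DMSO as 0%, enzyme-free DMSO as 100%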
VIM-2 inhibitor: blocks Pseudomonas aeruginosa VIM-2 metallo-beta-lactamase; purified VIM-2, nitrocefin hydrolysis, epi-absorbance fluorescence; inhibition, % at 5.6 µM; AID 1527; 290,000 tested, 0.89% active;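 active means inhibition above the mean of all tested compounds plus 3 SD, cutoff set per screening run, cut at about 7.5% in these data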;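 further: red hydrolysis product quenches plate fluorescence so inhibitors raise well fluorescence; 0% = enzyme with DMSO and 100% = DMSO without enzyme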
TMEM16A reconf: reconfirmed blocker of mouse TMEM16A calcium-activated chloride channel; shares compounds with ANO1 block; inhibition, % at 10 µM; HEK293 TMEM16A/YFP-H148Q, iodide quench fluorescence; ionomycin added to raise cell calcium; AID 652189; 2,300 tested, 39% active;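 active means mean duplicate percent inhibition, scaled so buffer wells are 0 and the reference blocker 100, over three buffer SD above buffer mean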
TMEM16A Ca cntr: counter-screen for TMEM16A inhibitors: effect on calcium mobilization; shares compounds with ANO1 block; TMEM16A/YFP HEK293, Fluo4 calcium mobilization; calcium response (% of ionomycin), % at 10 µM; 2,300 tested, 2% active; AID 652231;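 active means duplicate-averaged calcium signal over 20% of the ionomycin maximum, relative to buffer baseline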;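 further: each well's signal is peak minus trough fluorescence divided by its pre-addition baseline; 0% = buffer wells and 100% = ionomycin wells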
YFP-HEK293 quench: acts in parental YFP-HEK293 cells lacking TMEM16A, counter-screen; shares compounds with ANO1 block; iodide YFP quench, ionomycin; YFP ratio F(max-min)/F0 at 10 µM; 2,300 tested, under 10 active; AID 652233;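 active means yellow fluorescent protein signal ratio exceeding the buffer control mean by over 5 SD of those controls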;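 further: ratio is mean of duplicate wells from kinetic YFP trace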
ClC-1 rat inh: blocks the rat ClC-1 voltage-dependent chloride channel; shares compounds with ANO1 block; CHO ClC-1-YFP, iodide influx fluorescence quench; iodide control reads 0, buffer control 100; ratio percent, % at 10 µM; 2,300 tested, under 10 active; AID 652236;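 active means duplicate-mean ratio percent above the mean of iodide-only control wells, which defines zero, plus 5 of their SD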;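 further: higher percent means stronger block of ClC-1 iodide influx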
Numbers without * were called inactive; i = inactive; . = no result given.

SMILES	CHT allo act	ANO1 block	TMEM16A act	CHT inh	IMP-1 inhibitor	VIM-2 inhibitor	TMEM16A reconf	TMEM16A Ca cntr	YFP-HEK293 quench	ClC-1 rat inh
COc1ccc(CN(C)CC(=O)Nc2cccc(S(=O)(=O)N3CCCC3)c2)cc1F	.	.	i	.	.	.	.	.	.	.
COC(=O)C1CCN(c2cc(=O)n(-c3ccccc3Cl)c(=O)[nH]2)CC1	i	100*	i	i	-2	-1	i	i	-1.1	-6
CCO[C@@H]1OC(C(N)=O)=C[C@H](c2coc3ccccc3c2=O)[C@H]1CCCO	i	25*	i	i	.	.	i	i	-1	-8
CC(=O)c1cccc(NC(=O)Nc2ccc3c(c2)N(C)C(=O)CS3)c1	i	25*	i	i	-1	-1	34%*	i	-1.1	-15
CC1CN(S(=O)(=O)c2ccc(CN3C(=O)c4cccnc4C3=O)s2)c2ccccc2O1 (configuration not stated)	i	i	i	i	-2	2	.	.	.	.
CCCC1(CCC)NC(=O)N(CC(=O)Nc2cccc(OC)c2)C1=O	i	100*	i	i	-2	-4	i	i	-1.1	-10
COCCCNC(=S)N1CCN(c2nc(-c3ccccc3)cs2)CC1	i	25*	i	i	-1	0	i	i	-0.83	-10
CC(=O)N(/N=C1\Sc2ccccc2C1=O)c1cccc(C)c1	i	i	i	i	-2	-2	i	i	-1.1	-16
CCOC(=O)c1c(C)[nH]c(C(=O)N/N=C/c2cc([N+](=O)[O-])ccc2O)c1C	i	25*	i	i	-1	-4	20%*	i	-1.1	-8
O=S(=O)(Nc1nc2ccccc2nc1N1CCN(c2ccccc2)CC1)c1ccc(F)cc1	i	i	i	i	-3	-1	32%*	i	-0.86	-14
COCCNC(=O)c1cn(C)c(=O)c2cc(OC)c(OC)cc12	i	i	i	i	-3	2	.	.	.	.
Cc1cccc(OCC(O)CN2CCNCC2)c1 (configuration not stated)	i	i	i	i	2	2	.	.	.	.
O=C(O)c1ccc2c(c1)C(=O)N(Cc1ccco1)C2=O	i	i	i	i	-2	-1	.	.	.	.
COc1ccccc1NC(=O)CSc1ccc(-c2ccc(-n3cccn3)cc2)nn1	i	i	i	i	.	.	.	.	.	.
N#CC1(Cc2ccc(Cl)cc2)c2ccccc2C=CN1C(=O)c1ccccc1 (configuration not stated)	i	25*	i	i	-3	-2	i	i	-0.98	-6
COc1cccc(C(=O)C2CCCN(C/C=C/c3ccccc3OC)C2)c1 (configuration not stated)	i	i	i	i	-2	-1	.	.	.	.
Cc1ccc(-c2nc(CS(=O)(=O)CC(=O)N3CCCCCC3)c(C)o2)cc1	i	i	i	i	-2	-1	.	.	.	.
Cc1nc2c(cc(Oc3ccc(S(=O)(=O)N4CCOCC4)cn3)c3ccsc32)s1	i	25*	i	i	-2	1	i	i	-1	-19
O=C(C1=C[C@@H](c2ccc(Br)cc2)C[C@@H](OCCCCO)O1)N1CCOCC1	i	i	i	i	-1	-5	.	.	.	.
COC(=O)c1cc(N=CC2=C(O)CC(C)(C)CC2=O)cc(C(=O)OC)c1	i	i	i	i	-3	-7	.	.	.	.
CCC1(CC)NC(=O)N(CC(=O)OC(C)C(=O)Nc2cc([N+](=O)[O-])ccc2OC)C1=O (configuration not stated)	i	i	i	i	1	2	.	.	.	.
CC1=CC(C)(C)N(S(=O)(=O)c2ccc(C)cc2)c2ccccc21	i	100*	i	i	-3	-5	i	i	-0.94	-16
COc1ccc(-n2nc(C(=O)NCC(=O)NCCc3ccc(OC)c(OC)c3)c3ccccc3c2=O)cc1Cl	i	25*	i	i	-2	0	i	i	-1.3	-4
CCOC(=O)c1c(NC(=O)CSc2nnc(Cc3ccccc3)o2)sc(C(C)=O)c1C	i	25*	i	i	-4	-6	16%*	i	-1.3	-21
COc1ccc(NS(=O)(=O)c2ccc3oc4ccccc4c3c2)cn1	i	25*	i	i	-1	-3	i	i	-1.1	-4
SMILES	CHT allo act	ANO1 block	TMEM16A act	CHT inh	IMP-1 inhibitor	VIM-2 inhibitor	TMEM16A reconf	TMEM16A Ca cntr	YFP-HEK293 quench	ClC-1 rat inh
O=C(COc1ccc(F)cc1)c1ccc2c(c1)CCCC2	i	100*	i	i	-1	-5	i	i	-1.1	-20
CCCNC(=S)N1CCC(Cc2ccccc2)CC1	i	i	i	i	-1	-1	.	.	.	.
CCS(=O)(=O)Nc1cccc(C2=NN(S(=O)(=O)c3ccccc3)C(c3cccs3)C2)c1 (configuration not stated)	i	i	i	i	-1	1	i	i	-0.86	-20
COc1cc(CNc2ccc(N3CCCC3)cc2)ccc1OCc1ccccc1	i	i	i	i	-3	-3	.	.	.	.
CCc1cc2c(COC(=O)c3cccc(S(C)(=O)=O)c3)cc(=O)oc2cc1O	i	i	i	i	-1	-2	.	.	.	.
O=C(O)c1ccc(-c2sc(Nc3ccccc3)n[n+]2-c2ccccc2)cc1	i	i	i	i	0	1	.	.	.	.
Cc1ccc(OCc2ccc(C(=O)N3CCCC3)o2)cc1C	i	25*	i	i	-1	-2	i	i	-1.2	-14
CC(C)(C)OC(=O)N1CSC[C@H]1C(=O)NC[C@H](CC(=O)O)c1ccc(Cl)cc1	i	i	i	i	1	1	.	.	.	.
O=C(Nc1nc(-c2ccccc2)ns1)c1cccs1	i	i	i	i	1	-1	.	.	.	.
CC(=O)Oc1ccc(C(=O)Nc2nnc(C)s2)cc1	i	i	i	i	1	0	i	i	-0.97	-13
Cc1noc(C)c1COc1cccc(C(=O)OCCOc2ccc(F)cc2)c1	i	100*	i	i	-8	-2	i	i	-1	-12
